Data: ChEMBL document CHEMBL1152648, “Synthesis and biological evaluation of epothilone A dimeric compounds” (Bioorg Med Chem, 2009)
Converted amounts (≈) assume the structure as drawn.

Experiments:
Tubulin (Sus scrofa) [1] = molecular target: T1, Tubulin (Sus scrofa) (UniProt P02554+P02550); assay: Induction of pig brain tubulin polymerization at 10 uM
[2] = Cytotoxicity against BAEC; details: Bos taurus
Summary of the method: (§1)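 Cells (3 × 10^3 BAE or 2 × 10^3 HT1080) in their growth media with serial compound dilutions, 3 days, 37 °C, 5% CO2. MTT added for 4 h, formazan dissolved in 0.04 N HCl–2-propanol, read at 550 nm. Triplicate determinations. IC50 is the concentration giving 50% cell survival. Means ± SD of three independent experiments.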

[3] = Antiangiogenic activity in BAEC assessed as inhibition of tube formation after 7 hrs by cell differentiation assay; assay type: functional; details: Bos taurus
Summary of the method: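 BAE cells (5 × 10^4) in DMEM plated on polymerized Matrigel (about 10.5 mg/mL), compounds added at different amounts, 37 °C, 5% CO2, 7 h. Cord/tube formation photographed at 200×. Each concentration tested in duplicate, scored by two observers.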

[4] = Cytotoxicity against mouse betaD10 cells after 96 hrs by MTS assay; assay type: functional, cell-based
Summary of the method: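 βD10 lung tumor cells from c-myc/c-raf double transgenic mice seeded at 10^3 cells/well and left to attach 24 h. Compounds added in medium at various concentrations for 24 or 96 h. MTS/PES reagent then 1 h at 37 °C, absorbance at 490 nm. Quintuplicates, expressed as % of control.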

MCF7 = assay: Cytotoxicity against human MCF7 cells after 72 hrs by methylene blue assay; assay type: functional, cell-based; details: MCF7, 72 h
Summary of the method: (§2)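 Cells exposed to compounds for 72 h, then fixed. Protein content quantified by methylene blue staining. IC50 is 50% inhibition of control growth. Means ± SD of three independent experiments.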

Tubulin (Sus scrofa) [5] = molecular target: T1, Tubulin (Sus scrofa); assay: Induction of pig brain tubulin polymerization at 5 uM
A549 = assay: Cytotoxicity against human A549 cells after 72 hrs by methylene blue assay; assay type: functional, cell-based; details: A549, 72 h
Summary of the method: as §2

[6] = Antiangiogenic activity in BAEC assessed as inhibition cell migration after 24 hrs by […] migration assay; assay type: functional; details: Bos taurus
Summary of the method: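 BAE monolayers grown to confluence, wounded with pipette tips to give one acellular 1 mm-wide lane per well, washed, then given complete medium with or without test compounds. Same wounded areas photographed at 0, 7 and 24 h under microscope.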

HT-1080 = assay: Cytotoxicity against human HT1080 cells after 3 days by MTT assay; assay type: functional, cell-based; details: HT-1080, 72 h
Summary of the method: as §1

T1 sequence (P02550 whole entry, looked up): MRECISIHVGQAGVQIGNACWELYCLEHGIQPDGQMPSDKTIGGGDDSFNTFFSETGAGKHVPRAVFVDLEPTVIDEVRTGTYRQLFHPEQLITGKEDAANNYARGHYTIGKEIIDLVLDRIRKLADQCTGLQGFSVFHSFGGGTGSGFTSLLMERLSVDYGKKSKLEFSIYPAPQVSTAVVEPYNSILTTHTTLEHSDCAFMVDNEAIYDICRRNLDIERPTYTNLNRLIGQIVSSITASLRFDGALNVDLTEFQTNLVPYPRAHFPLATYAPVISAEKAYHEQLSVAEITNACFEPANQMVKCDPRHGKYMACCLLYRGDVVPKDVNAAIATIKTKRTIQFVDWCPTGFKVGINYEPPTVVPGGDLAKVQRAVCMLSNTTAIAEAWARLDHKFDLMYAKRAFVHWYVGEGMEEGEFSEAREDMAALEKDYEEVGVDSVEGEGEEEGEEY
T1 sequence (P02554 whole entry, looked up): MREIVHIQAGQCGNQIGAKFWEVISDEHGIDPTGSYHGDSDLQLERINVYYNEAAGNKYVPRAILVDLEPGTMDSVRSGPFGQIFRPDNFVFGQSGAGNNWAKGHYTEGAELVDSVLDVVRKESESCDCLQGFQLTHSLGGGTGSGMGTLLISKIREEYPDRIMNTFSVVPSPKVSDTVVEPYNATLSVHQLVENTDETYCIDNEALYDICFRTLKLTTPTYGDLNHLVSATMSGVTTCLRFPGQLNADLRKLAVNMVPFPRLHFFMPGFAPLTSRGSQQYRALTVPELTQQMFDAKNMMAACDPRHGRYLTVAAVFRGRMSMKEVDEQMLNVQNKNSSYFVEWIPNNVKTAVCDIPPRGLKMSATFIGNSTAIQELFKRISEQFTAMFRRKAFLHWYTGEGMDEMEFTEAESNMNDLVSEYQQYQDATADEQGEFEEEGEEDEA

% tubulin polymerization (Tubulin (Sus scrofa) [1]) [%]	MIC [3] [µM]	% tubulin polymerization (Tubulin (Sus scrofa) [5]) [%]	MIC [6] [µM]	Compound	IC50 [2] [nM]	IC50 [4] [nM]	IC50 (MCF7) [nM]	IC50 (A549) [nM]	IC50 (HT-1080) [nM]
0.7	0.1 (≈ 0.11 µg/mL)	0.2	0.1 (≈ 0.11 µg/mL)	C/C(=C\c1csc(C)n1)[C@@H]1C[C@@H]2O[C@@H]2CCC[C@H](C)[C@H](OC(=O)CCCCC(=O)O[C@H]2[C@@H](C)CCC[C@H]3O[C@H]3C[C@@H](/C(C)=C/c3csc(C)n3)OC(=O)C[C@H](O)C(C)(C)C(=O)[C@@H]2C)[C@@H](C)C(=O)C(C)(C)[C@@H](O)CC(=O)O1	40	70500	412	405	69
0.3	0.1 (≈ 0.113 µg/mL)	0.7	0.1 (≈ 0.113 µg/mL)	C/C(=C\c1csc(C)n1)[C@@H]1C[C@@H]2O[C@@H]2CCC[C@H](C)[C@H](OC(=O)CCCCCCC(=O)O[C@H]2[C@@H](C)CCC[C@H]3O[C@H]3C[C@@H](/C(C)=C/c3csc(C)n3)OC(=O)C[C@H](O)C(C)(C)C(=O)[C@@H]2C)[C@@H](C)C(=O)C(C)(C)[C@@H](O)CC(=O)O1	20	2500	321	316	17
0.2	0.1 (≈ 0.119 µg/mL)	0.5	0.1 (≈ 0.119 µg/mL)	C/C(=C\c1csc(C)n1)[C@@H]1C[C@@H]2O[C@@H]2CCC[C@H](C)[C@H](OC(=O)CCCSSCCCC(=O)O[C@H]2[C@@H](C)CCC[C@H]3O[C@H]3C[C@@H](/C(C)=C/c3csc(C)n3)OC(=O)C[C@H](O)C(C)(C)C(=O)[C@@H]2C)[C@@H](C)C(=O)C(C)(C)[C@@H](O)CC(=O)O1	133	2000	432	383	71
0.6	0.05 (≈ 0.0577 µg/mL)	0.1	0.1 (≈ 0.115 µg/mL)	C/C(=C\c1csc(C)n1)[C@@H]1C[C@@H]2O[C@@H]2CCC[C@H](C)[C@H](OC(=O)CCCCCCCCC(=O)O[C@H]2[C@@H](C)CCC[C@H]3O[C@H]3C[C@@H](/C(C)=C/c3csc(C)n3)OC(=O)C[C@H](O)C(C)(C)C(=O)[C@@H]2C)[C@@H](C)C(=O)C(C)(C)[C@@H](O)CC(=O)O1	39	5020	1030	956	13
1	0.1 (≈ 0.113 µg/mL)	0.3	0.05 (≈ 0.0567 µg/mL)	C/C(=C\c1csc(C)n1)[C@@H]1C[C@@H]2O[C@@H]2CCC[C@H](C)[C@H](OC(=O)CSSCC(=O)O[C@H]2[C@@H](C)CCC[C@H]3O[C@H]3C[C@@H](/C(C)=C/c3csc(C)n3)OC(=O)C[C@H](O)C(C)(C)C(=O)[C@@H]2C)[C@@H](C)C(=O)C(C)(C)[C@@H](O)CC(=O)O1	29	1000	357	319	290
0.2	0.05 (≈ 0.0581 µg/mL)	0	0.1 (≈ 0.116 µg/mL)	C/C(=C\c1csc(C)n1)[C@@H]1C[C@@H]2O[C@@H]2CCC[C@H](C)[C@H](OC(=O)CCSSCCC(=O)O[C@H]2[C@@H](C)CCC[C@H]3O[C@H]3C[C@@H](/C(C)=C/c3csc(C)n3)OC(=O)C[C@H](O)C(C)(C)C(=O)[C@@H]2C)[C@@H](C)C(=O)C(C)(C)[C@@H](O)CC(=O)O1	111	3.3	379	367	43

Compound	% tubulin polymerization (Tubulin (Sus scrofa) [1]) [%]	MIC [3] [µM]	% tubulin polymerization (Tubulin (Sus scrofa) [5]) [%]	MIC [6] [µM]	IC50 [2] [nM]	IC50 [4] [nM]	IC50 (MCF7) [nM]	IC50 (A549) [nM]	IC50 (HT-1080) [nM]
C/C(=C\c1csc(C)n1)[C@@H]1C[C@@H]2O[C@@H]2CCC[C@H](C)[C@H](O)[C@@H](C)C(=O)C(C)(C)[C@@H](O)CC(=O)O1 [EPOTHILONE A]	99.8	0.005 (≈ 0.00247 µg/mL)	92.2	0.005 (≈ 0.00247 µg/mL)	0.7	70	2.5	2.6	1.3
